Measurements of several laboratories.
Protocols differ between the studies behind these lines.
Cell line: PC-3
Observed: cell growth or viability

O=C(/C=C/c1ccc2ncn(Cc3ccccc3)c(=O)c2c1)NO
IC50 (SRB; 48 h): 1540 nM

CN(C)CCCn1cccc1/C=N/NC(=O)Nc1cc2c(Nc3ccc(F)c(Cl)c3)ncnc2cc1O[C@H]1CCOC1
IC50 (MTT; 72 h): 3740 nM

Cc1cc(C)cc(COc2cc3c(cc2OCc2cc(C)cc(C)c2)[C@H]2C[C@](O)(Cc4cn(CC5CCCCC5)nn4)C[C@H](C)N2CC3)c1
IC50 (MTT): 384 nM

COc1cccc2c1C(=O)c1c(O)c3c(c(O)c1C2=O)C[C@@](O)(C(=O)CO)C[C@@H]3O[C@H]1C[C@H](N)[C@H](O)[C@H](C)O1
IC50 (MTS; 48 h): 680 nM

Cc1cc(C)cc(COc2cc3c(cc2OCc2cc(C)cc(C)c2)[C@H]2C[C@](O)(Cc4cn(Cc5ccc(Cl)c(Cl)c5)nn4)C[C@H](C)N2CC3)c1
IC50 (MTT): 381 nM

COCCCOc1ccnc(COc2ccc(NC(=O)Nc3cccc(C(F)(F)F)c3)cc2)c1C
IC50 (MTT; 72 h): > 100000 nM

O=C(/C=C/c1ccc2c(=O)n(CC3CCCC3)cnc2c1)NO
IC50 (SRB; 48 h): 2490 nM

COC1=CC(=O)N(C(=O)[C@@H](CCC(Cl)(Cl)Cl)NC(=O)C(C)(C)C)[C@@H]1CCC(Cl)Cl
IC50 (resazurin; 72 h): 28000 nM

Cc1cc(C)cc(COc2cc3c(cc2OCc2cc(C)cc(C)c2)[C@H]2C[C@](O)(Cc4cn(Cc5cccnc5)nn4)C[C@H](C)N2CC3)c1
IC50 (MTT): 638 nM

CC(C)C(=O)Nc1ccc([N+](=O)[O-])c(C(F)(F)F)c1
IC50 (CCK-8; 48 h): > 50000 nM

O=C(N/N=C/c1cccn1CCCN1CCCC1)Nc1cc2c(Nc3ccc(F)c(Cl)c3)ncnc2cc1O[C@H]1CCOC1
IC50 (MTT; 72 h): 1820 nM

Cc1cc(C)cc(COc2cc3c(cc2OCc2cc(C)cc(C)c2)[C@H]2C[C@](O)(Cc4cn(CCc5ccccc5)nn4)C[C@H](C)N2CC3)c1
IC50 (MTT): 318 nM

Cc1c(OCC(F)(F)F)ccnc1COc1ccc(NC(=O)Nc2ccc(F)cc2)cc1
IC50 (MTT; 72 h): 60200 nM

COc1ccc(/C=C/c2cc(C)no2)cc1
IC50 (MTT; 72 h): > 100000 nM

CCCCCCCCCc1ccc(C(=O)Nc2cc(C)ccc2C(=O)OC)cc1
IC50 (MTT): > 120000 nM

COc1cccc2c1C(=O)c1c(O)c3c(c(O)c1C2=O)C[C@@](O)(C(=O)CO)C[C@@H]3O[C@H]1C[C@H](N)[C@H](O)[C@H](C)O1
IC50 (MTT; 48 h): 0.629 µg/mL

CCN(CC)CCn1cccc1/C=N/NC(=O)Nc1cc2c(Nc3ccc(F)c(Cl)c3)ncnc2cc1OC
IC50 (MTT; 72 h): 1050 nM

CNC(=O)c1cc(Oc2ccc(NC(=O)Nc3ccc(Cl)c(C(F)(F)F)c3)cc2)ccn1
IC50 (MTT; 72 h): 3600 nM

Cc1cc(C)cc(COc2cc3c(cc2OCc2cc(C)cc(C)c2)[C@H]2C[C@](O)(Cc4cn(Cc5ccncc5)nn4)C[C@H](C)N2CC3)c1
IC50 (MTT): 167 nM

CC(C)c1cc(-c2n[nH]c(=O)n2-c2ccc3c(ccn3C)c2)c(O)cc1O
IC50 (imaging; 24 h): 138 nM

O=C(/C=C/c1ccc(CN(CCO)CCc2c[nH]c3ccccc23)cc1)NO
IC50 (resazurin; 72 h): 71 nM

COc1cc2ncnc(Nc3ccc(F)c(Cl)c3)c2cc1NC(=O)N/N=C/c1cccn1CCN1CCOCC1
IC50 (MTT; 72 h): 820 nM

Cc1cc(C)cc(COc2cc3c(cc2OCc2cc(C)cc(C)c2)[C@H]2C[C@](O)(Cc4cn(Cc5cc(C(F)(F)F)cc(C(F)(F)F)c5)nn4)C[C@H](C)N2CC3)c1
IC50 (MTT): 406 nM

CCOC(=O)c1[nH]cc2c1NC1=C(C(=O)CCC1)[C@H]2c1cccc(Oc2nc3ccccc3[nH]2)c1
IC50 (ATP luminescence; 72 h): > 10000 nM

COc1cc(Nc2nc(CNCc3ccccc3)cc3c(-c4ccccc4)n[nH]c23)cc(OC)c1OC
IC50 (MTS; 48 h): 4300 nM

COc1ccnc(COc2ccc(NC(=O)Nc3cc(F)cc(F)c3)cc2)c1OC
IC50 (MTT; 72 h): > 100000 nM

CC(C)C[C@H](NC(=O)[C@H](Cc1ccccc1)NC(=O)c1cnccn1)B(O)O
IC50 (ATP luminescence): 12 nM

Cc1cc(C)cc(COc2cc3c(cc2OCc2cc(C)cc(C)c2)[C@H]2C[C@](O)(Cc4cn(Cc5ccc(O)cc5)nn4)C[C@H](C)N2CC3)c1
IC50 (MTT): 790 nM

CCN(CC)CCCn1cccc1/C=N/NC(=O)Nc1cc2c(Nc3ccc(F)c(Cl)c3)ncnc2cc1O[C@H]1CCOC1
IC50 (MTT; 72 h): 2240 nM

NCc1cc2c(-c3ccccc3)n[nH]c2c(Nc2ccccc2)n1
IC50 (MTS; 48 h): 1600 nM

COc1ccc(NC(=O)Nc2ccc(OCc3nccc(OC)c3OC)cc2)cc1
IC50 (MTT; 72 h): 46400 nM

CN1CCN(CCn2cccc2/C=N/NC(=O)Nc2cc3c(Nc4ccc(F)c(Cl)c4)ncnc3cc2O[C@H]2CCOC2)CC1
IC50 (MTT; 72 h): 1890 nM

COc1c(C)cnc(COc2ccc(NC(=O)Nc3ccc(Cl)c(C(F)(F)F)c3)cc2)c1C
IC50 (MTT; 72 h): > 100000 nM

COc1cc2ncnc(Nc3ccc(F)c(Cl)c3)c2cc1NC(=O)N/N=C/c1cccn1CCCN(C)C
IC50 (MTT; 72 h): 30 nM

COCCCOc1ccnc(COc2ccc(NC(=O)Nc3ccc(F)cc3)cc2)c1C
IC50 (MTT; 72 h): > 100000 nM

COc1cc(Nc2nc(CN)cc3c(-c4ccccc4)n[nH]c23)cc(OC)c1OC
IC50 (MTS; 48 h): 3500 nM

COc1c(C)cnc(COc2ccc(NC(=O)Nc3ccc(F)cc3)cc2)c1C
IC50 (MTT; 72 h): 43300 nM

Cc1cc(C)cc(COc2cc3c(cc2OCc2cc(C)cc(C)c2)[C@@H]2C[C@@](O)(Cc4cn(Cc5ccc(S(C)(=O)=O)cc5)nn4)C[C@@H](C)N2CC3)c1
IC50 (MTT): 230 nM

CN(C)CCn1cccc1/C=N/NC(=O)Nc1cc2c(Nc3ccc(F)c(Cl)c3)ncnc2cc1O[C@H]1CCOC1
IC50 (MTT; 72 h): 3840 nM

C[C@H]1[C@@H](O)O[C@@H]2O[C@@]3(C)CC[C@H]4[C@H](C)CC[C@@H]1[C@@]24OO3
IC50 (CCK-8; 48 h): > 50000 nM
